Screening data (PubChem)
FN deposition inh – fibronectin deposition inhibition. inhibition, % at 12.6 µM. hit rate 0.086% among 350,000. AID 743247. AH1F fibroblasts, Alexa488-fibronectin deposition fluorescence, overnight;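 active means mean inhibition across replicates of 30% or more, regardless of how many single replicates reach that level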
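Assay system: AH1F fibroblast monolayer, labelled fibronectin deposition. Amount: 10000 cells per well. Also added: labelled fibronectin 24 nM. Compound: single-point pinned compound. Incubation: cell attachment 1 h, compound and FN exposure overnight. Detection: fluorescence after three HBSS washes, excitation 485 nm, emission 525 nm. Read-out: inhibition of fibronectin deposition signal.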
NSD2 inh – inhibitors of human histone methyltransferase NSD2; O96028; NSD2 peptide methylation, AlphaScreen, 120 min; inhibition, % at 12.5 µM; hit rate 0.54% among 310,000; in the data active means inhibition above about 50%
Casp6 inh – inhibitors of human caspase-6 | hit rate 0.53% among 350,000 | AID 686996 | purified caspase-6, Z-VEID-R110 cleavage fluorescence | P55212 | inhibition, % at 12.5 µM;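 active means mean inhibition across replicates at least about 35%, with every replicate also reaching that limit, limit read from the data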
Target sequence (P55212 24-179 limits assumed): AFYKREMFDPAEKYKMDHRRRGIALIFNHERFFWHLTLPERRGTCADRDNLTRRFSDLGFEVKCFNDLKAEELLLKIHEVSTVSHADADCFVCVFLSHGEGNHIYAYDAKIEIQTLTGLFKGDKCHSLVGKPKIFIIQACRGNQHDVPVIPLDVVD
Target sequence (P55212 194-293 limits assumed): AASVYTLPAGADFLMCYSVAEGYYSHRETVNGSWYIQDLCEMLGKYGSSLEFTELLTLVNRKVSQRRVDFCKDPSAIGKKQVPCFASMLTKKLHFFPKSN
NPR1 activator – GC-A (human) enzyme activation; AID 1671463; HEK293 GC-A cells, cGMP TR-FRET, EC30 ANP; 0% at EC30 ANP, 100% saturating ANP; hit rate 0.14% among 370,000; P16066; activation, % at 10 µM; in the data active means activation above about 40%
CaV13 FRET inh – Disruptors of the CACNA1D IQ motif to Ca2+-dependent inactivation inhibitor domain association, primary screening, Förster resonance energy transfer in intact living …; HEK cells, CFP/YFP FRET ICDI-IQ, plate reader, 10 min; percent FRET-ratio fall versus neutral wells; inhibition, % at 12.3 µM; AID 743397; hit rate 0.098% among 340,000;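 active means mean replicate inhibition of at least 30% and at least 1% of replicates passing that level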
NPR2 activator – GC-B (human) receptor activation; P20594; hit rate 0.11% among 370,000; HEK293-GC-B cells, CNP EC30, cGMP TR-FRET; 0% at EC30 CNP, 100% saturating CNP; activation, % at 10 µM; AID 1920062;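 active means activation at 10 µM reaching about 35% in either raw or pattern-adjusted values, limit read from the data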
Alpha artifact – AlphaScreen assay artifact in NSD2 counter-screen. shares compounds with NSD2 inh. AlphaScreen artifact counterscreen, preloaded methylated H4 peptide. AC35, µM (titrated, usually from 10 µM). hit rate 9.4% among 1,500; call rule not given here
Each line names hits and unclear results; the compound was inactive in the other large screens (follow-up assays come after a bar, where shown). Only some compounds are listed: those with a hit (about 0.99% of all), similar ones and a draw of the others.

CCCCN1C(=O)C(=Nc2cccc3cnccc23)c2ccccc21	NSD2 inh 74 | Alpha artifact inactive
N#CC1C(=O)Nc2cccnc21 (stereo unspecified)	NSD2 inh 121, Casp6 inh 59 | Alpha artifact inactive
COc1cccc(-c2cnc3c(c2)C(=O)N([C@H](C)CO)C[C@H](C)[C@@H](CN(C)Cc2ccc(F)cc2)O3)c1	none (no result: FN deposition inh, NSD2 inh, NPR1 activator, CaV13 FRET inh, NPR2 activator)
CN(C)c1cc(N/N=C\c2ccccc2)nc(N(C)C)n1	NSD2 inh 103 | Alpha artifact inactive
C[C@H](CO)N1C[C@H](C)[C@@H](CN(C)C(=O)C2CCC2)Oc2cc(-c3ccc(C(=O)N(C)C)cc3)ccc2S1(=O)=O	none (no result: NSD2 inh, NPR1 activator, CaV13 FRET inh, NPR2 activator)
O=C(CSc1nccn1-c1ccc(F)cc1)NCc1ccc(F)cc1	NSD2 inh 50 | Alpha artifact inactive
CCOc1cc(NC(=O)c2ccccn2)c(OCC)cc1NC(=O)c1ccccc1	none
Cc1ccccc1-c1cnc2c(c1)C(=O)N([C@@H](C)CO)C[C@H](C)[C@@H](CN(C)C(=O)c1ccncc1)O2	none (no result: FN deposition inh, NSD2 inh, NPR1 activator, CaV13 FRET inh, NPR2 activator)
COc1ccccc1/C=N/Nc1cc(C)nc(N2CCOCC2)n1	NSD2 inh 57 | Alpha artifact inactive
CN(C)CCCN1C(=O)c2cccc3c([N+](=O)[O-])ccc(c23)C1=O	NSD2 inh 71 (no result: Casp6 inh) | Alpha artifact inactive
COc1ccc(S(=O)(=O)Nc2ccc3c(c2)C(=O)N([C@H](C)CO)C[C@H](C)[C@H](CN(C)C)O3)cc1	none (no result: FN deposition inh, NSD2 inh, NPR1 activator, CaV13 FRET inh, NPR2 activator)
O=C(O)c1ccc(NS(=O)(=O)c2ccc3c(c2)C2C=CCC2C(c2ccccc2F)N3)cc1 (stereo unspecified)	NSD2 inh 159, Casp6 inh 47 | Alpha artifact inactive
CO[C@@H]1CN(C)C(=O)c2ccc(NS(=O)(=O)c3ccccc3Cl)cc2OC[C@H](C)NC[C@@H]1C	none (no result: NSD2 inh, Casp6 inh, NPR1 activator, CaV13 FRET inh, NPR2 activator)
N#Cc1c(SCC(=O)OCc2ccccc2)nsc1SCC(=O)OCc1ccccc1	NSD2 inh 126.0 (no result: FN deposition inh) | Alpha artifact inactive
CC(C)NC(=O)N(C)C[C@H]1OCCCC[C@H](C)Oc2ccc(N(C)C)cc2C(=O)N([C@H](C)CO)C[C@H]1C	none (no result: FN deposition inh, NSD2 inh, NPR1 activator, CaV13 FRET inh, NPR2 activator)
COc1ccc(S(=O)(=O)N(C)C[C@@H]2OCCCC[C@@H](C)Oc3ccc(NS(=O)(=O)c4ccc(C)cc4)cc3C(=O)N([C@@H](C)CO)C[C@H]2C)cc1	none (no result: FN deposition inh, NSD2 inh, NPR1 activator, CaV13 FRET inh, NPR2 activator)
CN(C)c1cc(Cl)c2nonc2c1N	NSD2 inh 104, Casp6 inh 99 | Alpha artifact inactive
Fc1ccc(COc2ccccc2CNc2nn[nH]n2)cc1	none (no result: FN deposition inh)
O=C1C=C(NCc2ccccc2)c2ccccc2C1=O	NSD2 inh 140, Casp6 inh 80 | Alpha artifact inactive
Cc1ccc(OCCCC(=O)Nc2ccccc2C(F)(F)F)cc1	NSD2 inh 54 (no result: FN deposition inh, Casp6 inh, CaV13 FRET inh) | Alpha artifact inactive
O=C1C=C(Nc2cccnc2)c2ccccc2C1=O	NSD2 inh 99, Casp6 inh 96 | Alpha artifact inactive
CC(Cc1c[nH]c2ccccc12)C(=O)NCc1ccco1 (stereo unspecified)	NSD2 inh 63.2, Casp6 inh 42.3 | Alpha artifact inactive
O=C1C(Nc2cccc(O)c2)=C(N2CCCCC2)C(=O)c2ccccc21	NSD2 inh 64 (no result: Casp6 inh) | Alpha artifact inactive
COc1ccccc1-c1cn(CC[C@@H]2CC[C@@H](NC(=O)C3CCC3)[C@H](CO)O2)nn1	none (no result: FN deposition inh, NSD2 inh, NPR1 activator, CaV13 FRET inh, NPR2 activator)
C=CCOCC(O)Cn1c(N2CCCC2)nc2c1c(=O)n(C)c(=O)n2C (stereo unspecified)	NSD2 inh 53 | Alpha artifact inactive
CCCNC(=O)Nc1ccc2c(c1)C(=O)N(C)C[C@H](OC)[C@H](C)CN(CCC(F)(F)F)[C@@H](C)CO2	none (no result: NSD2 inh, Casp6 inh, NPR1 activator, CaV13 FRET inh, NPR2 activator)
CCC(=O)Nc1ccc2c(c1)OC[C@H](C)N(C(=O)NC(C)C)C[C@H](C)[C@@H](OC)CN(C)C2=O	none (no result: NSD2 inh, NPR1 activator, CaV13 FRET inh, NPR2 activator)
CCN1CCCC1CNc1ncnc2c1[nH]c1ccc(Cl)cc12 (stereo unspecified)	NSD2 inh 54 (no result: FN deposition inh, Casp6 inh) | Alpha artifact inactive
Cc1ccc2nc(/C(C#N)=C/c3ccccc3C(=O)O)[nH]c2c1	none
O=C(O)CC(C(=O)O)N1C(=O)/C(=C/C=C/c2ccco2)SC1=S (stereo unspecified)	NSD2 inh active, Casp6 inh 81 | Alpha artifact inactive
COc1ccc(C(=O)NCc2ccc3c(c2)cc(C)n3C)cc1	none (no result: NSD2 inh)
COc1ccc(C(=O)Nc2ccc3[nH]ccc3c2)cc1OC	NSD2 inh 50.9 | Alpha artifact inactive
COc1ccccc1-c1ccc([C@H]2[C@@H](C#N)N(C(=O)C3CCC3)[C@H]2CO)cc1	none (no result: NSD2 inh, NPR1 activator, CaV13 FRET inh, NPR2 activator)
C[C@H](CO)N1C[C@H](C)[C@H](CN(C)S(=O)(=O)c2ccc(F)cc2)Oc2ncc(C#CC3CCCCC3)cc2C1=O	none (no result: NSD2 inh, NPR1 activator, CaV13 FRET inh, NPR2 activator)
O=C(c1ccncc1)N1C[C@@H]2[C@H](c3ccccc31)[C@H](CO)N2C(=O)Nc1ccccc1Cl	none (no result: FN deposition inh, NSD2 inh, NPR1 activator, CaV13 FRET inh, NPR2 activator)
CN(C)/C=C1\C=C2C(=O)c3ccccc3N2C1=O	NSD2 inh 144 | Alpha artifact inactive
Cc1ccc(Cl)cc1N1CCN(C(=O)c2ccc3nc[nH]c3c2)CC1	NSD2 inh 51 | Alpha artifact inactive
CO[C@@H]1CN(C)C(=O)c2cc(NC(=O)c3nc4ccccc4s3)ccc2OC[C@H](C)N(Cc2cccnc2)C[C@H]1C	none (no result: NSD2 inh, NPR1 activator, CaV13 FRET inh, NPR2 activator)
COc1ccc(N)c2c1C(=O)c1ccccc1C2=O	none (no result: NSD2 inh, Casp6 inh)
CC1=C(c2ccccc2)[N+](=O)C2(CCCC2)N1[O-]	none (no result: Casp6 inh)
O=C(Nc1cc(C(F)(F)F)ccc1N1CCCC1)C1CC(=O)N(Cc2ccccc2)C1 (stereo unspecified)	NSD2 inh 56 | Alpha artifact inactive
COc1ccc2c(c1OC)C(=O)OC2C1c2c(cc3c(c2OC)OCO3)CCN1C (stereo unspecified)	none (no result: NSD2 inh)
O=Cc1ccc(-c2nc3ccccc3s2)o1	none
O=C(CC1C(=O)N(c2ccccc2)C(=S)N1c1ccccc1)c1ccccc1 (stereo unspecified)	none
Cc1ccc(NC(=S)N2CCC(NC(=O)c3ccccc3)CC2)cc1	none
CCNC(=O)[C@H]1[C@H](CO)[C@H]2Cn3c(ccc(-c4ccccc4F)c3=O)[C@@H]1N2C(=O)CC	none (no result: FN deposition inh, NSD2 inh, NPR1 activator, CaV13 FRET inh, NPR2 activator)
Cc1nn2c3ccccc3n(CCN3CCCCC3)c2nc1=O	NSD2 inh 110 (no result: FN deposition inh, Casp6 inh) | Alpha artifact inactive
O=C(CC1C(=O)N(c2ccccc2)C(=S)N1c1ccccc1)c1ccc(Br)cc1 (stereo unspecified)	NSD2 inh 50 | Alpha artifact inactive
CCOC(=O)C1=C(C)N=c2s/c(=C\c3ccc(O)c([N+](=O)[O-])c3)c(=O)n2C1c1ccccc1OC (stereo unspecified)	NSD2 inh 72 | Alpha artifact inactive
